Source: PubChem BioAssay
An excerpt weighted towards active compounds, which were near 1.4% of everything screened.
Efflux pump mplx: inhibitors of Candida efflux pumps in yeast, primary screen, S. cerevisiae, Nile Red, multiplex; inhibition, % at 10 µM; S. cerevisiae Candida pump triplex; actives 0.44% (n = 330,000);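 active = plate passing quality check with inhibition over a set limit, or well fluorescence over plate mean plus 4 SD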;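 also: Nile Red retained in pooled yeast measured as flow cytometry median fluorescence; 0% = buffer negative control and 100% = Enniatin B positive control; higher means more Nile Red kept so more efflux inhibition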
HDAC3 inh: HDAC3 deacetylase inhibitors, primary screen, biochemical, fluorescence, cell-free homogeneous; AID 2718, 2010; inhibition, % at 8.3 µM; recombinant HDAC3, fluorogenic peptide/trypsin coupled; actives 0.15% (n = 320,000); in the data active = inhibition above about 26%, passing the limit was not always enough; inconclusive = no clear call, values can overlap the other calls
Target sequence (O15379 whole entry, looked up): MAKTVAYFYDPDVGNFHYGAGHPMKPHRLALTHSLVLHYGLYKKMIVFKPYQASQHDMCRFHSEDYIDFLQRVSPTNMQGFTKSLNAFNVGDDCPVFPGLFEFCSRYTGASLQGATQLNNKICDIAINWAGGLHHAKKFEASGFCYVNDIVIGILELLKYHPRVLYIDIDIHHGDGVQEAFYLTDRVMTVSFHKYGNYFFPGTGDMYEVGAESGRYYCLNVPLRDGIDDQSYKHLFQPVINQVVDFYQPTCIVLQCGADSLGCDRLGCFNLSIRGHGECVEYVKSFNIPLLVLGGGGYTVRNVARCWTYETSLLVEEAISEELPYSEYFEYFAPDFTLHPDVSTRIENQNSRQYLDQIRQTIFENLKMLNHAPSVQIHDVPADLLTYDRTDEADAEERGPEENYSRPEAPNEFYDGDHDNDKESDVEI
Tb MetRS inh: T. brucei MetRS inhibitors, primary screen, biochemical, luminescence. methionyl-tRNA synthetase (Trypanosoma brucei brucei). purified T. brucei MetRS, ATP depletion, Kinase-Glo luminescence. inhibition, % at 11.9 µM. actives 0.4% (n = 360,000);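 active = inhibition above a per-plate cutoff of the control wells' mean inhibition plus 3 SD, cut at about 5.5% in these data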;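 also: 0% = DMSO wells median and 100% = median of wells with control inhibitor compound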
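assay system = parasite MetRS enzyme | timing = 15 min preincubation, 2 h reaction, all 25 °C | evaluation = percent inhibition relative to median high and low control wells | medium = HEPES buffer containing pyrophosphatase, BSA, spermine, DTT | compound = single dose, 11.9 µM final nominal, 0.9% final DMSO | detection = Kinase-Glo luminescence, ATP depletion format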
Yeast superoxide: reduction of superoxide in aged yeast, primary screen, HTS; superoxide response (% of plate mean), % at 10 µM; actives 0.18% (n = 330,000); S. cerevisiae aged cells, superoxide DHE fluorescence; active compounds read low;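 active = superoxide response under a set limit, about three screen SD below normal, cut at about 65% in these data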;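 also: yeast aged for seven days with compound at 30 °C before DHE staining; 100% = average MFI of all compound-treated wells on the plate with controls excluded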
IDE inh: human IDE inhibitors in live cells, primary screen, fluorescence polarization, HEK cells, FAbetaB substrate | Insulin-degrading enzyme (Homo sapiens), P14735 | FAbetaB cleavage | inhibition, % at 5.59 µM | actives 0.41% (n = 320,000);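 active = percent inhibition above the average of all tested compounds plus 3 SD, set per screening campaign, cut at about 16% in these data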;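 also: IDE supplied by intact live HEK cells; FP after avidin binding of uncleaved biotin substrate so inhibition keeps polarization high; 0% = DMSO wells and 100% = 60 µM reference IDE inhibitor Ii1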
IDE act: human IDE activators in live cells, primary screen, fluorescence polarization, HEK cells, FAbeta-B substrate; activation, % at 5.96 µM; FAbeta-B cleavage; 0% vehicle, 100% cell-free pure enzyme wells; Insulin-degrading enzyme (Homo sapiens), P14735; actives 0.073% (n = 340,000); AID 493087, 2011;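 active = activation above the mean of all tested compounds plus 3 SD, set per screening campaign, cut at about 17% in these data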
IDE cell inh cf: human IDE inhibitors in live cells, confirmation, fluorescence polarization, HEK cells, FAbetaB substrate; actives 51% (n = 1,200); FAbetaB cleavage; inhibition, % at 5.59 µM; shares compounds with IDE inh;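 active = mean inhibition across triplicate wells above the cutoff set by the earlier primary insulin-degrading enzyme screen, cut at about 16% in these data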;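 also: 0% = DMSO wells and 100% = 60 µM reference IDE inhibitor Ii1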
HEK293 tox: cytotoxicity in HEK cells, cytotoxicity control for IDE inhibitor project, cell-based, luminescence; shares compounds with IDE inh; HEK293 cytotoxicity, ATP luminescence; inhibition, % at 5.59 µM; actives 28% (n = 1,200); in the data active = inhibition above about 22%;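 also: 0% = vehicle wells and 100% = reference cytotoxic drug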
FP fluor counter: fluorescent or optically active artefacts, dose response, artefact control for IDE inhibitor project, biochemical, fluorescence polarization; shares compounds with IDE inh; FP counterscreen for fluorescent artifacts, IDE probe project; IC50, µM; 30 tested, under 10 active; AID 588718, 2011; call rule not given here
The depositor's hits bear a star; ? = inconclusive; . = not tested or not shown.

SMILES	Efflux pump mplx	HDAC3 inh	Tb MetRS inh	Yeast superoxide	IDE inh	IDE act	IDE cell inh cf	HEK293 tox	others
COc1ccc(CNS(=O)(=O)c2ccc3c(c2)CCN3C(=O)C2CCC2)cc1	0	8	0	97	-2	3	.	.
CC(=O)c1cccc(N2C(=O)CC(N3CCN(S(=O)(=O)c4ccccc4F)CC3)C2=O)c1 (stereo unspecified)	0	-11	0	84	5	4	.	.
Cc1cccc(NC(=O)/C(=C\c2ccc([N+](=O)[O-])o2)NC(=O)c2ccc(Cl)cc2)c1	0	-1	-1	112	17*	-4	6	13
O=C(CSc1nnc(-c2cccc(Cl)c2)n1Cc1ccco1)Nc1ccc2c(c1)OCCO2	.	.	.	.	.	.	.	.	FP fluor counter=>55
CS(=O)(=O)Oc1ccc2c(c1)O/C(=C\C=C\c1ccccc1)C2=O	0	-3	1	107	33*	-11	18*	16
COc1cccc(-c2nnc(SCc3nc4ccccc4[nH]3)n2Cc2ccco2)c1	.	.	.	.	.	.	.	.	FP fluor counter=>55
C[C@@H]1COC(=O)[C@H](CC(=O)OC(C)(C)C)C/C=C\C[C@@H](CC(=O)N[C@H](CO)Cc2ccccc2)C(=O)N1	0	1	0	98	1	3	.	.
Cc1cc(N2CCN(c3nc4ccccc4s3)CC2)n2ncnc2n1	0	-4	-2	104	17*	-25	6	75*
Cc1cnc(NC(=O)c2cc(S(=O)(=O)N(C)C)ccc2N2CCCC2)s1	0	0	0	131	2	.	.	.
COc1ccc(Cl)cc1NC(=O)CSc1nnc(CN2CCOCC2)n1-c1ccc(Cl)cc1	0	5	0	102	18*	-10	4	16
C=CCN1C(=O)/C(=C\c2ccc(OC(=O)c3ccco3)c(OC)c2)SC1=S	0	3	0	108	32*	-77	143*	11
Cc1cc(=O)oc2c3c(cc(OCC(=O)NCc4ccncc4)c12)OC(C)(C)CC3	0	-101	0	83	22*	-19	13	24*
CN(C)c1ccc(-c2ccnc3c2CC(C)(C(=O)Nc2ccccc2)O3)cc1 (stereo unspecified)	.	.	0	.	.	.	.	.
COc1ccc([C@H]2CN(c3ccccc3)C(=O)[C@@H]2CC(=O)Nc2ccccc2)cc1	.	.	0	.	.	.	.	.
CC(C)COc1cccc(C(=O)N(C)CC(=O)Nc2cccc3ccccc23)c1	0	8	0	93	-2	1	.	.
O=C(NNC(=S)NCc1ccco1)c1ccc(S(=O)(=O)N2CCOCC2)cc1	0	-8	-1	95	5	6	.	.
CNc1nc2c(N)ncnc2n1[C@H]1O[C@@H](CO)[C@H](O)[C@@H]1O	1	3	3	94	2	4	.	.
CCCOC(=O)c1ccc(Oc2coc3c(CN(CC)CC)c(O)ccc3c2=O)cc1	0	-32	-2	83	20*	-9	6	11
COc1cccc(C(=O)Nc2nc(-c3ccc(S(=O)(=O)N4CCOCC4)cc3)cs2)c1	0	10	-1	93	40*	-20	16	58*
CCCCC(=O)N1CCN(c2nc3ccc(Br)cc3s2)CC1	0	-11	0	107	25*	-22	8	42*
COc1ccc(C(=O)NCCc2nnc(SCC(=O)Nc3ccccc3F)n2C)cc1	0	14	0	90	1	1	.	.
C=CCn1c(C2CCCCC2)n[nH]c1=S	0	-3	-1	107	7	6	.	.
O=C(CSc1ccsc1[N+](=O)[O-])N1CCN(c2ccc(Cl)cc2)CC1	0	2	1	98	25*	-12	5	16
CN(C)c1ccc(/C=C(\C#N)C(=O)OCC(=O)N(C)C2CCS(=O)(=O)C2)cc1 (stereo unspecified)	0	14	0	81	16*	-8	13	4
CCn1c(COc2ccc(C)cc2)nnc1SCc1ccc(C#N)cc1	0	4	-1	91	18*	0	8	13
SMILES	Efflux pump mplx	HDAC3 inh	Tb MetRS inh	Yeast superoxide	IDE inh	IDE act	IDE cell inh cf	HEK293 tox	others
O=C(Nc1ccccc1C(=O)OCC(=O)c1c[nH]c2ccccc12)c1ccco1	0	0	2	75	1	2	.	.
C(=C\c1ccccc1)/CN1CCN(C(c2cc3ccccc3o2)c2nnnn2Cc2ccccc2)CC1 (stereo unspecified)	.	.	-1	.	.	.	.	.
CCc1cc(C(=O)NNC(=S)NC(C)c2ccccc2)cs1 (stereo unspecified)	0	-7	-1	93	19*	-5	7	15
Cc1nnc(SCC(=O)Nc2nccs2)n(N)c1=O	0	-6	-1	97	-4	1	.	.
COc1cc(/C=C(\C#N)c2ccccn2)cc(OC)c1O	0	7	-1	106	160*	-166	52*	17
NC(N)=NN=Cc1ccnc2ccccc12	.	.	-1	.	.	.	.	.
COc1ccc(C(CCN2CCCC2)c2c(OC)cc(OC)c3c(-c4ccccc4)cc(=O)oc23)cc1 (stereo unspecified)	0	3	0	109	7	1	.	.
Cc1nn(Cc2c(F)c(F)c(F)c(F)c2F)c(C)c1NC(=O)c1ccc(COc2ccc(Cl)cc2Cl)o1	0	5	1	94	19*	-10	7	34*
Cc1ccc(S(=O)(=O)N2CCOCC2)cc1NC(=O)CSCc1c(C)noc1C	0	4	0	129	11	-1	.	.
CCOC(=O)C1=CC[C@@H](c2ccccc2)N(S(=O)(=O)c2ccc(C)cc2)[C@@H]1C#N	.	.	0	.	.	.	.	.
Cc1cc(NC(=O)COC(=O)c2cnccn2)ccc1Br	0	1	0	104	2	6	.	.
COc1cc(/C=C2\SC(=O)N(c3ccc(O)cc3)C2=O)cc(OC)c1OC	0	13	-1	102	1	4	.	.
